Source: ChEMBL document CHEMBL4373711, “Development of 3,5-Dinitrophenyl-Containing 1,2,4-Triazoles and Their Trifluoromethyl Analogues as Highly Efficient Antitubercular Agents Inhibiting Decaprenylphosphoryl-β-d-ribofuranose 2'-Oxidase” (J Med Chem, 2019)
≈ marks a conversion by molar mass, not a printed value.

Tests used:
[1] = tested on: Mycobacterium tuberculosis; experiment: Antimycobacterial activity against multi-drug resistant Mycobacterium tuberculosis Praha 1 after 14 days; type: functional; settings: Praha 1, 336 h
How it was run: (§1)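 M. tuberculosis strains (H37Rv and clinical MDR/XDR isolates) tested by microdilution in Šula's semisynthetic medium. Compounds were dissolved in DMSO and tested at 32 to 0.03 µM in twofold steps. Inoculum was a 1.0 McFarland suspension diluted 10-3. Plates were incubated at 37 °C and read at 14 and 21 days.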

[2] = tested on: Mycobacterium tuberculosis; experiment: Antimycobacterial activity against multi-drug resistant Mycobacterium tuberculosis Praha 1 after 21 days; type: functional; settings: Praha 1, 504 h; how it was run: as §1
[3] = tested on: Mycobacterium tuberculosis; experiment: Antimycobacterial activity against multi-drug resistant Mycobacterium tuberculosis Praha 4 after 14 days; settings: Praha 4, 336 h
[4] = tested on: Mycobacterium tuberculosis; experiment: Antimycobacterial activity against multi-drug resistant Mycobacterium tuberculosis Praha 4 after 21 days; type: functional; settings: Praha 4, 504 h; how it was run: as §1
[5] = tested on: Mycobacterium tuberculosis; experiment: Antimycobacterial activity against multi-drug resistant Mycobacterium tuberculosis 9449/2007 after 21 days; type: functional; settings: 9449/2007, 504 h; how it was run: as §1
[6] = tested on: Mycobacterium tuberculosis; experiment: Antimycobacterial activity against multi-drug resistant Mycobacterium tuberculosis 9449/2007 after 14 days; type: functional; settings: 9449/2007, 336 h; how it was run: as §1
[7] = tested on: Mycobacterium tuberculosis; experiment: Antimycobacterial activity against multi-drug resistant Mycobacterium tuberculosis 234/2005 after 21 days; type: functional; settings: 234/2005, 504 h; how it was run: as §1
[8] = tested on: Mycobacterium tuberculosis; experiment: Antimycobacterial activity against multi-drug resistant Mycobacterium tuberculosis 7357/1998 after 21 days; type: functional; settings: 7357/1998, 504 h; how it was run: as §1
[9] = tested on: Mycobacterium tuberculosis; experiment: Antimycobacterial activity against multi-drug resistant Mycobacterium tuberculosis 7357/1998 after 14 days; type: functional; settings: 7357/1998, 336 h; how it was run: as §1
[10] = tested on: Mycobacterium tuberculosis; experiment: Antimycobacterial activity against multi-drug resistant Mycobacterium tuberculosis 8666/2010 after 14 days; type: functional; settings: 8666/2010, 336 h; how it was run: as §1
[11] = tested on: Mycobacterium tuberculosis; experiment: Antimycobacterial activity against multi-drug resistant Mycobacterium tuberculosis 8666/2010 after 21 days; type: functional; settings: 8666/2010, 504 h; how it was run: as §1
[12] = tested on: Mycobacterium tuberculosis; experiment: microbe, parasite or virus in culture; settings: 234/2005, 336 h

Structure (SMILES)	MIC99 [1] [µM]	MIC99 [2] [µM]	MIC99 [3] [µM]	MIC99 [4] [µM]	MIC99 [5] [µM]	MIC99 [6] [µM]	MIC99 [7] [µM]	MIC99 [8] [µM]	MIC99 [9] [µM]	MIC99 [10] [µM]	MIC99 [11] [µM]	MIC99 [12] [µM]
COc1ccc(Cn2c(SCc3cc([N+](=O)[O-])cc([N+](=O)[O-])c3)nnc2-c2ccccc2)cc1	2 (≈ 0.955 µg/mL)	4 (≈ 1.91 µg/mL)	2 (≈ 0.955 µg/mL)	4 (≈ 1.91 µg/mL)	2 (≈ 0.955 µg/mL)	4 (≈ 1.91 µg/mL)	4 (≈ 1.91 µg/mL)	2 (≈ 0.955 µg/mL)	2 (≈ 0.955 µg/mL)	2 (≈ 0.955 µg/mL)	2 (≈ 0.955 µg/mL)	2 (≈ 0.955 µg/mL)
COc1ccc(CSc2nnc(-c3cc([N+](=O)[O-])cc([N+](=O)[O-])c3)n2Cc2ccccc2)cc1	0.03 (≈ 0.0143 µg/mL)	0.03 (≈ 0.0143 µg/mL)	0.03 (≈ 0.0143 µg/mL)	0.03 (≈ 0.0143 µg/mL)	0.03 (≈ 0.0143 µg/mL)	0.03 (≈ 0.0143 µg/mL)	0.03 (≈ 0.0143 µg/mL)	0.03 (≈ 0.0143 µg/mL)	0.03 (≈ 0.0143 µg/mL)	0.03 (≈ 0.0143 µg/mL)	0.03 (≈ 0.0143 µg/mL)	0.03 (≈ 0.0143 µg/mL)
O=[N+]([O-])c1cc(-c2nnc(SCc3ccc(Cl)c(Cl)c3)n2Cc2ccccc2)cc(C(F)(F)F)c1	2 (≈ 1.08 µg/mL)	2 (≈ 1.08 µg/mL)	2 (≈ 1.08 µg/mL)	2 (≈ 1.08 µg/mL)	2 (≈ 1.08 µg/mL)	2 (≈ 1.08 µg/mL)	2 (≈ 1.08 µg/mL)	2 (≈ 1.08 µg/mL)	2 (≈ 1.08 µg/mL)	2 (≈ 1.08 µg/mL)	2 (≈ 1.08 µg/mL)	2 (≈ 1.08 µg/mL)
CN[C@@H]1[C@H](O[C@H]2[C@H](O[C@H]3[C@H](O)[C@@H](O)[C@H](N=C(N)N)[C@@H](O)[C@@H]3N=C(N)N)O[C@@H](C)[C@]2(O)C=O)O[C@@H](CO)[C@H](O)[C@H]1O [STREPTOMYCIN]	–	–	> 32	–	> 32	–	–	> 32	–	> 32	–	–
O=[N+]([O-])c1cc(-c2nnc(SCc3ccc(Cl)cc3)n2Cc2ccccc2)cc([N+](=O)[O-])c1	0.125 (≈ 0.0602 µg/mL)	0.25 (≈ 0.12 µg/mL)	0.125 (≈ 0.0602 µg/mL)	0.25 (≈ 0.12 µg/mL)	0.125 (≈ 0.0602 µg/mL)	0.25 (≈ 0.12 µg/mL)	0.25 (≈ 0.12 µg/mL)	0.125 (≈ 0.0602 µg/mL)	0.25 (≈ 0.12 µg/mL)	0.125 (≈ 0.0602 µg/mL)	0.25 (≈ 0.12 µg/mL)	0.125 (≈ 0.0602 µg/mL)
O=[N+]([O-])c1cc(-c2nnc(SCc3ccccc3)n2Cc2ccccc2)cc([N+](=O)[O-])c1	0.03 (≈ 0.0134 µg/mL)	0.03 (≈ 0.0134 µg/mL)	0.03 (≈ 0.0134 µg/mL)	0.03 (≈ 0.0134 µg/mL)	0.03 (≈ 0.0134 µg/mL)	0.03 (≈ 0.0134 µg/mL)	0.03 (≈ 0.0134 µg/mL)	0.03 (≈ 0.0134 µg/mL)	0.03 (≈ 0.0134 µg/mL)	0.03 (≈ 0.0134 µg/mL)	0.03 (≈ 0.0134 µg/mL)	0.03 (≈ 0.0134 µg/mL)
CCCSc1nnc(-c2cc([N+](=O)[O-])cc([N+](=O)[O-])c2)n1Cc1ccccc1	0.125 (≈ 0.0499 µg/mL)	0.125 (≈ 0.0499 µg/mL)	0.125 (≈ 0.0499 µg/mL)	0.125 (≈ 0.0499 µg/mL)	0.06 (≈ 0.024 µg/mL)	0.125 (≈ 0.0499 µg/mL)	0.125 (≈ 0.0499 µg/mL)	0.06 (≈ 0.024 µg/mL)	0.125 (≈ 0.0499 µg/mL)	0.06 (≈ 0.024 µg/mL)	0.125 (≈ 0.0499 µg/mL)	0.06 (≈ 0.024 µg/mL)
O=[N+]([O-])c1cc(CSc2nnc(-c3ccc(Br)cc3)n2Cc2ccccc2)cc([N+](=O)[O-])c1	2 (≈ 1.05 µg/mL)	4 (≈ 2.11 µg/mL)	2 (≈ 1.05 µg/mL)	4 (≈ 2.11 µg/mL)	2 (≈ 1.05 µg/mL)	4 (≈ 2.11 µg/mL)	4 (≈ 2.11 µg/mL)	2 (≈ 1.05 µg/mL)	4 (≈ 2.11 µg/mL)	2 (≈ 1.05 µg/mL)	4 (≈ 2.11 µg/mL)	4 (≈ 2.11 µg/mL)
O=[N+]([O-])c1cc(CSc2nnc(-c3ccccc3)n2Cc2ccccc2)cc([N+](=O)[O-])c1	2 (≈ 0.895 µg/mL)	4 (≈ 1.79 µg/mL)	2 (≈ 0.895 µg/mL)	4 (≈ 1.79 µg/mL)	4 (≈ 1.79 µg/mL)	4 (≈ 1.79 µg/mL)	4 (≈ 1.79 µg/mL)	2 (≈ 0.895 µg/mL)	4 (≈ 1.79 µg/mL)	2 (≈ 0.895 µg/mL)	4 (≈ 1.79 µg/mL)	4 (≈ 1.79 µg/mL)
O=[N+]([O-])c1cc(-c2nnc(SCc3ccc(Cl)c(Cl)c3)n2Cc2ccccc2)cc([N+](=O)[O-])c1	0.25 (≈ 0.129 µg/mL)	0.25 (≈ 0.129 µg/mL)	0.125 (≈ 0.0645 µg/mL)	0.125 (≈ 0.0645 µg/mL)	0.25 (≈ 0.129 µg/mL)	0.25 (≈ 0.129 µg/mL)	0.25 (≈ 0.129 µg/mL)	0.25 (≈ 0.129 µg/mL)	0.25 (≈ 0.129 µg/mL)	0.25 (≈ 0.129 µg/mL)	0.25 (≈ 0.129 µg/mL)	0.25 (≈ 0.129 µg/mL)
O=[N+]([O-])c1cc(CSc2nnc(C3CCCCC3)n2Cc2ccccc2)cc(C(F)(F)F)c1	16 (≈ 7.62 µg/mL)	16 (≈ 7.62 µg/mL)	16 (≈ 7.62 µg/mL)	16 (≈ 7.62 µg/mL)	16 (≈ 7.62 µg/mL)	16 (≈ 7.62 µg/mL)	16 (≈ 7.62 µg/mL)	16 (≈ 7.62 µg/mL)	16 (≈ 7.62 µg/mL)	16 (≈ 7.62 µg/mL)	16 (≈ 7.62 µg/mL)	16 (≈ 7.62 µg/mL)
